According to ChEMBL document CHEMBL2390884, “Design, synthesis and antiproliferative activity studies of novel 1,2,3-triazole-dithiocarbamate-urea hybrids” (Eur J Med Chem, 2013):
Activity calls are given as the source filed them. No cut-off for these calls is given here.

Legend:
[1] = tested on: MGC-803; assay: Induction of apoptosis in human MGC803 cells assessed as necrotic cells at 1 uM after 12 hrs by AnnexinV-FITC/propidium iodide staining-based flow cytometry (reference value: 2.4 %); format: functional
[2] = tested on: MGC-803; assay: Cell cycle arrest in human MGC803 cells assessed as accumulation at G2/M phase at 0.5 uM after 12 hrs by propidium iodide staining-based flow cytometry; format: functional
Outline: (§1)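 Exponentially growing MGC-803 cells (5×10^5) treated at 0, 0.25, 0.5 or 1.0 µmol/L for 12 or 24 h; cells collected, fixed in ice-cold 70% ethanol, treated with buffer containing RNAse A and 0.1% Triton X-100, stained with PI; DNA content analysed by flow cytometry to give percentages of cells in G1, S and G2/M phases.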

[3] = tested on: MGC-803; assay: Cell cycle arrest in human MGC803 cells assessed as reduction in S phase accumulation at 0.25 to 1 uM by propidium iodide staining-based flow cytometry; format: functional; details: TDE = time-dependent effect; outline: as §1
[4] = tested on: MCF7; assay: Cytotoxicity against human MCF7 cells after 72 hrs by MTT assay; format: functional, cell-based; details: MCF7, 72 h
[5] = tested on: MGC-803; assay: Cell cycle arrest in human MGC803 cells assessed as accumulation at G0/G1 phase at 0.5 uM after 12 hrs by propidium iodide staining-based flow cytometry; format: functional; outline: as §1
[6] = tested on: SMMC-7721; assay: Cytotoxicity against human SMMC7721 cells after 72 hrs by MTT assay; format: functional, cell-based; details: SMMC-7721, 72 h
[7] = tested on: MGC-803; assay: Cell cycle arrest in human MGC803 cells assessed as accumulation at G2/M phase at 0.25 uM after 24 hrs by propidium iodide staining-based flow cytometry; format: functional; outline: as §1
[8] = tested on: MGC-803; assay: Cell cycle arrest in human MGC803 cells assessed as accumulation at G0/G1 phase at 0.5 uM after 24 hrs by propidium iodide staining-based flow cytometry; format: functional; outline: as §1
[9] = tested on: MGC-803; assay: Induction of apoptosis in human MGC803 cells assessed as late apoptotic cells at 0.25 uM after 12 hrs by AnnexinV-FITC/propidium iodide staining-based flow cytometry (reference value: 3.0 %); format: functional
[10] = Cytotoxicity against human EC9706 cells after 72 hrs by MTT assay; format: functional, cell-based; details: EC9706, 72 h
[11] = tested on: MGC-803; assay: Cell cycle arrest in human MGC803 cells assessed as reduction in G1 phase accumulation after 12 to 24 hrs by propidium iodide staining-based flow cytometry; format: functional; outline: as §1
[12] = tested on: MGC-803; assay: Cell cycle arrest in human MGC803 cells assessed as accumulation at G0/G1 phase at 0.25 uM after 12 hrs by propidium iodide staining-based flow cytometry; format: functional; outline: as §1
[13] = tested on: MGC-803; assay: Induction of apoptosis in human MGC803 cells assessed as viable cells at 1 uM after 12 hrs by AnnexinV-FITC/propidium iodide staining-based flow cytometry (reference value: 91.9 %); format: functional; details: MGC-803, 12 h, read-out: Activity
[14] = tested on: MGC-803; assay: Induction of apoptosis in human MGC803 cells assessed as nuclear fragmentation at 0.25 to 1 uM after 12 hrs by Hoechst 33258 staining-based fluorescence microscopy; format: functional, cell-based
Outline: (§2)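 MGC-803 cells seeded at 8×10^3 cells/well, treated 12 h at 0, 0.25, 0.5 or 1.0 µmol/L; cells collected, fixed, stained 20 min with Hoechst 33258, washed with PBS; nuclear shrinkage, chromatin condensation, intense fluorescence and fragmentation scored by fluorescence microscopy.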

[15] = tested on: MGC-803; assay: Cell cycle arrest in human MGC803 cells assessed as accumulation at G2/M phase at 1 uM after 24 hrs by propidium iodide staining-based flow cytometry; format: functional; outline: as §1
[16] = tested on: MGC-803; assay: Cell cycle arrest in human MGC803 cells assessed as accumulation at G2/M phase at 0.25 to 1 uM by propidium iodide staining-based flow cytometry; format: functional; details: TDE = time-dependent effect; outline: as §1
[17] = tested on: MGC-803; assay: Cell cycle arrest in human MGC803 cells assessed as accumulation at G2/M phase at 1 uM after 12 hrs by propidium iodide staining-based flow cytometry; format: functional; outline: as §1
[18] = tested on: MGC-803; assay: Induction of apoptosis in human MGC803 cells assessed as late apoptotic cells at 0.5 uM after 12 hrs by AnnexinV-FITC/propidium iodide staining-based flow cytometry (reference value: 3.0 %); format: functional
[19] = tested on: MGC-803; assay: Induction of apoptosis in human MGC803 cells after 12 hrs by AnnexinV-FITC/propidium iodide staining-based flow cytometry; format: functional, cell-based
[20] = tested on: MGC-803; assay: Induction of apoptosis in human MGC803 cells assessed as early apoptotic cells at 1 uM after 12 hrs by AnnexinV-FITC/propidium iodide staining-based flow cytometry (reference value: 2.8 %); format: functional
[21] = tested on: MGC-803; assay: Induction of apoptosis in human MGC803 cells assessed as viable cells at 0.25 uM after 12 hrs by AnnexinV-FITC/propidium iodide staining-based flow cytometry (reference value: 91.9 %); format: functional; details: MGC-803, 12 h, read-out: Activity
[22] = tested on: MGC-803; assay: Induction of apoptosis in human MGC803 cells assessed as nuclear shrinkage at 0.25 to 1 uM after 12 hrs by Hoechst 33258 staining-based fluorescence microscopy; format: functional, cell-based; outline: as §2
[23] = tested on: MGC-803; assay: Induction of apoptosis in human MGC803 cells at 0.25 to 1 uM after 12 hrs by AnnexinV-FITC/propidium iodide staining-based flow cytometry (reference value: 2.8 %); format: functional
[24] = tested on: MGC-803; assay: Cell cycle arrest in human MGC803 cells assessed as reduction in G1 phase accumulation at 0.25 to 1 uM by propidium iodide staining-based flow cytometry; format: functional; details: TDE = time-dependent effect; outline: as §1
[25] = tested on: MGC-803; assay: Induction of apoptosis in human MGC803 cells assessed as chromatin condensation at 0.25 to 1 uM after 12 hrs by Hoechst 33258 staining-based fluorescence microscopy; format: functional, cell-based; outline: as §2
[26] = tested on: MGC-803; assay: Induction of apoptosis in human MGC803 cells assessed as late apoptotic cells at 1 uM after 12 hrs by AnnexinV-FITC/propidium iodide staining-based flow cytometry (reference value: 3.0 %); format: functional
[27] = tested on: MGC-803; assay: Cell cycle arrest in human MGC803 cells assessed as accumulation at G0/G1 phase at 1 uM after 24 hrs by propidium iodide staining-based flow cytometry; format: functional; outline: as §1
[28] = tested on: MGC-803; assay: Induction of apoptosis in human MGC803 cells assessed as early apoptotic cells at 0.5 uM after 12 hrs by AnnexinV-FITC/propidium iodide staining-based flow cytometry (reference value: 2.8 %); format: functional
[29] = tested on: MGC-803; assay: Induction of apoptosis in human MGC803 cells assessed as necrotic cells at 0.25 uM after 12 hrs by AnnexinV-FITC/propidium iodide staining-based flow cytometry (reference value: 2.4 %); format: functional
[30] = tested on: MGC-803; assay: Cell cycle arrest in human MGC803 cells assessed as accumulation at S phase at 0.5 uM after 24 hrs by propidium iodide staining-based flow cytometry; format: functional; outline: as §1
[31] = tested on: MGC-803; assay: Cell cycle arrest in human MGC803 cells assessed as accumulation at S phase at 1 uM after 12 hrs by propidium iodide staining-based flow cytometry; format: functional; outline: as §1
[32] = tested on: MGC-803; assay: Cell cycle arrest in human MGC803 cells assessed as accumulation at G2/M phase at 0.25 uM after 12 hrs by propidium iodide staining-based flow cytometry; format: functional; outline: as §1
[33] = tested on: MGC-803; assay: Cell cycle arrest in human MGC803 cells assessed as accumulation at G0/G1 phase at 1 uM after 12 hrs by propidium iodide staining-based flow cytometry; format: functional; outline: as §1
[34] = tested on: MGC-803; assay: Cell cycle arrest in human MGC803 cells assessed as accumulation at S phase at 0.5 uM after 12 hrs by propidium iodide staining-based flow cytometry; format: functional; outline: as §1
[35] = tested on: MGC-803; assay: Induction of apoptosis in human MGC803 cells assessed as early apoptotic cells at 0.25 uM after 12 hrs by AnnexinV-FITC/propidium iodide staining-based flow cytometry (reference value: 2.8 %); format: functional

In the case of `CC(C)NC(=O)N1CCN(C(=S)SCc2cn(Cc3ccc(F)cc3)nn2)CC1`, the Activity [1] is reported as 1.2%, the Activity [2] is reported as 46.86% and the Activity [3] is reported as “tde”. The IC50 [4] was 1.66 µM, the Activity [5] was 22.18% and the IC50 [6] was 5.97 µM. For the same compound, the Activity [7] was 58.94%, the Activity [8] was 4.91% and the Activity [9] was 2.2%. The IC50 [10] was 12.2 µM, the Activity [11] was “Dose-dependent effect” and the Activity [12] was 37.35%. For the same compound, the viability at 1 µM [13] was 65%, the Activity [14] was “Active” and the Activity [15] was 79.02%. The Activity [16] was “tde”, the Activity [17] was 68.68% and the Activity [18] was 1.8%. For the same compound, the Activity [19] was “Dose-dependent effect”, the Activity [20] was 31.4% and the viability at 0.25 µM [21] was 88.1%. The Activity [22] was “Active”, the Activity [23] was 31.4% and the Activity [24] was “tde”. For the same compound, the Activity [25] was “Active”, the Activity [26] was 2.4% and the Activity [27] was 2.32%. For the same compound, the Activity [28] was 17.2%, the Activity [29] was 0.5% and the Activity [30] was 20.57%. For the same compound, the Activity [31] was 12.65%, the Activity [32] was 20.84% and the Activity [33] was 3.62%. It also gave an Activity [34] of 32.65% and an Activity [35] of 9.2%.
